Several values for one entry are separate records, joined by “and”; a condition that tells them apart may be missing. Equal entries are not always repeated.
System: HEK-293T
Assay: Multiplex assay against HEK293T
Format: toxicity, cell-based
Settings: human
Method in brief: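 Values for tubulin, mitochondrial-mass and membrane-permeability phenotypes are per cents of cells with healthy nuclei. These cells were identified by CellPathfinder machine-learning gating of live cells that had been stained at seeding with Hoechst33342, BioTracker Green Microtubule Cytoskeleton Dye, MitoTracker Red and Annexin V Alexa Fluor 680 and imaged on a CQ1 microscope at 37°C and 5% CO2 after compound addition. The gating first set Hoechst high-intensity objects apart from normal cells, then split normal cells into healthy, pyknosed or fragmented nuclei, and pyknosed cells into mitotic or apoptotic.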

[1] = 12 h, 1 µM, compound concentration 1 uM
[2] = 12 h, 10 µM, compound concentration 10 uM
[3] = 24 h, 1 µM, compound concentration 1 uM
[4] = 24 h, 10 µM, compound concentration 10 uM
[5] = 48 h, 1 µM, compound concentration 1 uM
[6] = 48 h, 10 µM, compound concentration 10 uM

## Cc1ccc(-c2ccc(F)cc2COc2ccc(CCC(=O)O)cc2)cc1
[1]
  Population Apoptotic (%): 42% and 33%
  Population Fragmented Nuclei (%): 6%
  Population Healthy Nuclei (%): 82% and 77%
  Population Hoechst High Intensity Objects (%): 9%
  Population Mitochondria Different-Phenotype (%): 36% and 50%
  Population Mitotic Cells (%): 57% and 66%
  Population Normal (%): 90%
  Population Pyknosed Nuclei (%): 15%
  Population Tubulin-Different-Phenotype (%): 18%
  Total Cell Count: 465 and 324
[2]
  Population Apoptotic (%): 32% and 42%
  Population Fragmented Nuclei (%): 10% and 7%
  Population Healthy Nuclei (%): 79% and 83%
  Population Hoechst High Intensity Objects (%): 7% and 6%
  Population Mitochondria Different-Phenotype (%): 46% and 58%
  Population Mitotic Cells (%): 67% and 57%
  Population Normal (%): 92% and 93%
  Population Pyknosed Nuclei (%): 10% and 9%
  Population Tubulin-Different-Phenotype (%): 33% and 15%
  Total Cell Count: 329 and 396
[3]
  Population Fragmented Nuclei (%): 10% and 9%
  Population Healthy Nuclei (%): 82% and 80%
  Population Hoechst High Intensity Objects (%): 3% and 7%
  Population Mitochondria Different-Phenotype (%): 16% and 33%
  Population Mitotic Cells (%): 84% and 47%
  Population Normal (%): 96% and 92%
  Population Pyknosed Nuclei (%): 7% and 9%
  Population Tubulin-Different-Phenotype (%): 10% and 13%
  Total Cell Count: 688 and 445
[4]
  Population Apoptotic (%): 36% and 51%
  Population Fragmented Nuclei (%): 11% and 6%
  Population Healthy Nuclei (%): 76% and 87%
  Population Hoechst High Intensity Objects (%): 3%
  Population Mitochondria Different-Phenotype (%): 30% and 37%
  Population Mitotic Cells (%): 63% and 48%
  Population Normal (%): 94% and 96%
  Population Pyknosed Nuclei (%): 6%
  Population Tubulin-Different-Phenotype (%): 18% and 13%
  Total Cell Count: 397 and 461
[5]
  Population Apoptotic (%): 17% and 36%
  Population Fragmented Nuclei (%): 15% and 14%
  Population Healthy Nuclei (%): 79% and 77%
  Population Hoechst High Intensity Objects (%): 1% and 2%
  Population Mitochondria Different-Phenotype (%): 7% and 18%
  Population Mitotic Cells (%): 82% and 63%
  Population Normal (%): 98% and 97%
  Population Pyknosed Nuclei (%): 5%
  Population Tubulin-Different-Phenotype (%): 8% and 9%
  Total Cell Count: 1149 and 631
[6]
  Population Apoptotic (%): 24% and 31%
  Population Fragmented Nuclei (%): 12% and 15%
  Population Healthy Nuclei (%): 78% and 79%
  Population Hoechst High Intensity Objects (%): 2% and 4%
  Population Mitochondria Different-Phenotype (%): 17% and 16%
  Population Mitotic Cells (%): 75% and 68%
  Population Normal (%): 97% and 95%
  Population Pyknosed Nuclei (%): 5%
  Population Tubulin-Different-Phenotype (%): 9% and 8%
  Total Cell Count: 713 and 702

## O=C(Nc1cc(-c2ccccc2)nn1-c1ccccc1F)c1ccc([N+](=O)[O-])cc1
[1]
  Population Apoptotic (%): 33% and 37%
  Population Fragmented Nuclei (%): 7% and 6%
  Population Healthy Nuclei (%): 78% and 83%
  Population Hoechst High Intensity Objects (%): 9% and 6%
  Population Membrane Permeable-Phenotype (%): 0%
  Population Mitochondria Different-Phenotype (%): 31% and 48%
  Population Mitotic Cells (%): 66% and 62%
  Population Normal (%): 90% and 94%
  Population Pyknosed Nuclei (%): 13% and 9%
  Population Tubulin-Different-Phenotype (%): 19%
  Total Cell Count: 402 and 417
[2]
  Population Apoptotic (%): 37% and 44%
  Population Fragmented Nuclei (%): 10% and 6%
  Population Healthy Nuclei (%): 71% and 73%
  Population Hoechst High Intensity Objects (%): 5% and 6%
  Population Membrane Permeable-Phenotype (%): 0%
  Population Mitochondria Different-Phenotype (%): 41% and 65%
  Population Mitotic Cells (%): 62% and 55%
  Population Normal (%): 94% and 93%
  Population Pyknosed Nuclei (%): 17% and 20%
  Population Tubulin-Different-Phenotype (%): 40% and 45%
  Total Cell Count: 342 and 367
[3]
  Population Apoptotic (%): 33% and 35%
  Population Fragmented Nuclei (%): 8% and 12%
  Population Healthy Nuclei (%): 78%
  Population Hoechst High Intensity Objects (%): 4%
  Population Membrane Permeable-Phenotype (%): 0% and 1%
  Population Mitochondria Different-Phenotype (%): 21% and 31%
  Population Mitotic Cells (%): 66% and 64%
  Population Normal (%): 95%
  Population Pyknosed Nuclei (%): 12% and 8%
  Population Tubulin-Different-Phenotype (%): 17% and 16%
  Total Cell Count: 481 and 530
[4]
  Population Apoptotic (%): 15% and 22%
  Population Fragmented Nuclei (%): 9% and 7%
  Population Healthy Nuclei (%): 77% and 83%
  Population Hoechst High Intensity Objects (%): 2% and 3%
  Population Membrane Permeable-Phenotype (%): 0%
  Population Mitochondria Different-Phenotype (%): 35% and 47%
  Population Mitotic Cells (%): 84% and 77%
  Population Normal (%): 97% and 96%
  Population Pyknosed Nuclei (%): 13% and 8%
  Population Tubulin-Different-Phenotype (%): 35% and 33%
  Total Cell Count: 434 and 482
[5]
  Population Apoptotic (%): 17% and 33%
  Population Fragmented Nuclei (%): 13% and 17%
  Population Healthy Nuclei (%): 79% and 74%
  Population Hoechst High Intensity Objects (%): 3% and 2%
  Population Membrane Permeable-Phenotype (%): 2%
  Population Mitochondria Different-Phenotype (%): 14% and 15%
  Population Mitotic Cells (%): 82% and 66%
  Population Normal (%): 96% and 97%
  Population Pyknosed Nuclei (%): 7%
  Population Tubulin-Different-Phenotype (%): 9% and 11%
  Total Cell Count: 893 and 799
[6]
  Population Apoptotic (%): 22% and 20%
  Population Fragmented Nuclei (%): 12% and 15%
  Population Healthy Nuclei (%): 77%
  Population Hoechst High Intensity Objects (%): 2% and 3%
  Population Membrane Permeable-Phenotype (%): 2% and 1%
  Population Mitochondria Different-Phenotype (%): 19% and 27%
  Population Mitotic Cells (%): 77% and 79%
  Population Normal (%): 97% and 96%
  Population Pyknosed Nuclei (%): 9% and 6%
  Population Tubulin-Different-Phenotype (%): 23% and 26%
  Total Cell Count: 671 and 666

## CCCCCC(O)/C=C/[C@H]1C(=O)CC(O)C1C/C=C\CCCC(=O)O (some centres not stated)
[1]
  Population Apoptotic (%): 29% and 39%
  Population Fragmented Nuclei (%): 8% and 7%
  Population Healthy Nuclei (%): 80% and 83%
  Population Hoechst High Intensity Objects (%): 8% and 6%
  Population Membrane Permeable-Phenotype (%): 0%
  Population Mitochondria Different-Phenotype (%): 44% and 56%
  Population Mitotic Cells (%): 70% and 60%
  Population Normal (%): 91% and 93%
  Population Pyknosed Nuclei (%): 11% and 9%
  Population Tubulin-Different-Phenotype (%): 23% and 20%
  Total Cell Count: 409 and 383
[2]
  Population Apoptotic (%): 48% and 54%
  Population Fragmented Nuclei (%): 6%
  Population Healthy Nuclei (%): 79% and 77%
  Population Hoechst High Intensity Objects (%): 9% and 7%
  Population Membrane Permeable-Phenotype (%): 0%
  Population Mitochondria Different-Phenotype (%): 48% and 59%
  Population Mitotic Cells (%): 51% and 46%
  Population Normal (%): 90% and 92%
  Population Pyknosed Nuclei (%): 14% and 15%
  Population Tubulin-Different-Phenotype (%): 31% and 25%
  Total Cell Count: 409 and 343
[3]
  Population Apoptotic (%): 40% and 44%
  Population Fragmented Nuclei (%): 8% and 7%
  Population Healthy Nuclei (%): 83% and 84%
  Population Hoechst High Intensity Objects (%): 3% and 7%
  Population Membrane Permeable-Phenotype (%): 1% and 0%
  Population Mitochondria Different-Phenotype (%): 22% and 41%
  Population Mitotic Cells (%): 59% and 55%
  Population Normal (%): 96% and 92%
  Population Pyknosed Nuclei (%): 8% and 7%
  Population Tubulin-Different-Phenotype (%): 11% and 14%
  Total Cell Count: 611 and 492
[4]
  Population Apoptotic (%): 27% and 44%
  Population Fragmented Nuclei (%): 10% and 9%
  Population Healthy Nuclei (%): 75% and 77%
  Population Hoechst High Intensity Objects (%): 4% and 9%
  Population Membrane Permeable-Phenotype (%): 0%
  Population Mitochondria Different-Phenotype (%): 29% and 50%
  Population Mitotic Cells (%): 72% and 55%
  Population Normal (%): 95% and 90%
  Population Pyknosed Nuclei (%): 13%
  Population Tubulin-Different-Phenotype (%): 16% and 21%
  Total Cell Count: 523 and 388
[5]
  Population Apoptotic (%): 29% and 30%
  Population Fragmented Nuclei (%): 12% and 13%
  Population Healthy Nuclei (%): 79% and 81%
  Population Hoechst High Intensity Objects (%): 1% and 3%
  Population Membrane Permeable-Phenotype (%): 1% and 2%
  Population Mitochondria Different-Phenotype (%): 20% and 19%
  Population Mitotic Cells (%): 70% and 69%
  Population Normal (%): 98% and 96%
  Population Pyknosed Nuclei (%): 7% and 5%
  Population Tubulin-Different-Phenotype (%): 8% and 7%
  Total Cell Count: 864 and 775
[6]
  Population Apoptotic (%): 22% and 51%
  Population Fragmented Nuclei (%): 12% and 10%
  Population Healthy Nuclei (%): 79% and 80%
  Population Hoechst High Intensity Objects (%): 1% and 3%
  Population Membrane Permeable-Phenotype (%): 0%
  Population Mitochondria Different-Phenotype (%): 17% and 26%
  Population Mitotic Cells (%): 77% and 48%
  Population Normal (%): 98% and 96%
  Population Pyknosed Nuclei (%): 8%
  Population Tubulin-Different-Phenotype (%): 7% and 8%
  Total Cell Count: 815 and 544

## CN(C)C/C=C/C(=O)Nc1ccc(C(=O)N2CCCC(Nc3ncc(Cl)c(-c4c[nH]c5ccccc45)n3)C2)cc1 (configuration not stated)
[1]
  Population Apoptotic (%): 46% and 63%
  Population Fragmented Nuclei (%): 8% and 6%
  Population Healthy Nuclei (%): 55% and 64%
  Population Hoechst High Intensity Objects (%): 30% and 23%
  Population Membrane Permeable-Phenotype (%): 0%
  Population Mitochondria Different-Phenotype (%): 87% and 89%
  Population Mitotic Cells (%): 53% and 36%
  Population Normal (%): 69% and 76%
  Population Pyknosed Nuclei (%): 35% and 29%
  Population Tubulin-Different-Phenotype (%): 69% and 70%
  Total Cell Count: 227 and 231
[2]
  Population Apoptotic (%): 62% and 77%
  Population Fragmented Nuclei (%): 12% and 7%
  Population Healthy Nuclei (%): 57% and 64%
  Population Hoechst High Intensity Objects (%): 35% and 29%
  Population Membrane Permeable-Phenotype (%): 0%
  Population Mitochondria Different-Phenotype (%): 95%
  Population Mitotic Cells (%): 37% and 22%
  Population Normal (%): 64% and 70%
  Population Pyknosed Nuclei (%): 30% and 28%
  Population Tubulin-Different-Phenotype (%): 79% and 81%
  Total Cell Count: 269 and 181
[3]
  Population Apoptotic (%): 72% and 74%
  Population Fragmented Nuclei (%): 15% and 9%
  Population Healthy Nuclei (%): 62% and 67%
  Population Hoechst High Intensity Objects (%): 27% and 26%
  Population Membrane Permeable-Phenotype (%): 0%
  Population Mitochondria Different-Phenotype (%): 85% and 89%
  Population Mitotic Cells (%): 27% and 25%
  Population Normal (%): 72% and 73%
  Population Pyknosed Nuclei (%): 22% and 23%
  Population Tubulin-Different-Phenotype (%): 74% and 70%
  Total Cell Count: 222 and 207
[4]
  Population Apoptotic (%): 74% and 88%
  Population Fragmented Nuclei (%): 19% and 10%
  Population Healthy Nuclei (%): 55% and 68%
  Population Hoechst High Intensity Objects (%): 49% and 34%
  Population Membrane Permeable-Phenotype (%): 0%
  Population Mitochondria Different-Phenotype (%): 96% and 98%
  Population Mitotic Cells (%): 25% and 11%
  Population Normal (%): 50% and 65%
  Population Pyknosed Nuclei (%): 24% and 20%
  Population Tubulin-Different-Phenotype (%): 52% and 77%
  Total Cell Count: 314 and 197
[5]
  Population Apoptotic (%): 67% and 81%
  Population Fragmented Nuclei (%): 16% and 6%
  Population Healthy Nuclei (%): 59% and 65%
  Population Hoechst High Intensity Objects (%): 30% and 26%
  Population Membrane Permeable-Phenotype (%): 0%
  Population Mitochondria Different-Phenotype (%): 79% and 95%
  Population Mitotic Cells (%): 32% and 18%
  Population Normal (%): 69% and 73%
  Population Pyknosed Nuclei (%): 23% and 27%
  Population Tubulin-Different-Phenotype (%): 71% and 74%
  Total Cell Count: 239 and 184
[6]
  Population Apoptotic (%): 55% and 80%
  Population Fragmented Nuclei (%): 62% and 47%
  Population Healthy Nuclei (%): 14% and 30%
  Population Hoechst High Intensity Objects (%): 67% and 58%
  Population Membrane Permeable-Phenotype (%): 0%
  Population Mitochondria Different-Phenotype (%): 100% and 94%
  Population Mitotic Cells (%): 44% and 20%
  Population Normal (%): 32% and 41%
  Population Pyknosed Nuclei (%): 23% and 21%
  Population Tubulin-Different-Phenotype (%): 23% and 57%
  Total Cell Count: 361 and 277
